Results taken from ChEMBL document CHEMBL4177526, “Discovery and structure activity relationship of the first potent cryptosporidium FIKK kinase inhibitor” (Bioorg Med Chem, 2017).

How the values were obtained:
[1] = target: Serine/threonine-protein kinase Chk2 (Homo sapiens) (UniProt O96017); experiment: Inhibition of human CHK2 (5 to 543 residues) assessed as residual activity at 500 nM in presence of 33P-ATP by filter binding assay relative to control
[2] = target: Serine/threonine-protein kinase BRSK2 (Homo sapiens) (UniProt Q8IWQ3); experiment: Inhibition of human BRSK2 (2 to 674 residues) assessed as residual activity at 500 nM in presence of 33P-ATP by filter binding assay relative to control
[3] = target: Discoidin domain-containing receptor 2 (Homo sapiens) (UniProt Q16832); experiment: Inhibition of human DDR2 (467 to 854 residues) assessed as residual activity at 500 nM in presence of 33P-ATP by filter binding assay relative to control
Cryptosporidium parvum [4] = experiment: Antiparasitic activity against Cryptosporidium parvum Iowa oocysts infected in human HCT8 cells pretreated prior to infection measured after 48 hrs by fluorescein labeled Vicia villosa lectin/Hoechst 33258 staining based epifluorescence microscopic analysis; assay type: functional, organism-based; conditions: Cryptosporidium parvum, Iowa, HCT-8; read-out: EC50
Procedure, shortened: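 HCT-8 cells grown in RPMI-1640 with 10% heat-inactivated FBS and penicillin. Three-fold compound dilutions in culture medium were added to confluent cells before about 5500 excysted C. parvum Iowa oocysts per well. After 48 h, cells were fixed with 4% paraformaldehyde and permeabilized. Vacuoles were stained with fluorescein-Vicia villosa lectin (1.33 µg/mL, 1 h, 37 °C) and nuclei with Hoechst 33258, then imaged by epifluorescence microscopy.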

[5] = target: Serine/threonine-protein kinase 26 (Homo sapiens) (UniProt Q9P289); experiment: Inhibition of human MST4 (1 to 416 residues) assessed as residual activity at 500 nM in presence of 33P-ATP by filter binding assay relative to control
[6] = target: CDK9/cyclin T1 (Homo sapiens) (UniProt O60563+P50750); experiment: Inhibition of human CDK9 (1 to 372 residues)/cyclinT1 (1 to 726 residues) assessed as residual activity at 500 nM in presence of 33P-ATP by filter binding assay relative to control; assay type: protein-complex assay
[7] = target: Tau-tubulin kinase 1 (Homo sapiens) (UniProt Q5TCY1); experiment: Inhibition of human TTBK1 (1 to 1321 residues) assessed as residual activity at 500 nM in presence of 33P-ATP by filter binding assay relative to control
[8] = target: Rho-associated protein kinase 2 (Homo sapiens) (UniProt O75116); experiment: Inhibition of human ROCK2 (2 to 543 residues) assessed as residual activity at 500 nM in presence of 33P-ATP by filter binding assay relative to control
[9] = target: Proto-oncogene tyrosine-protein kinase Src (Homo sapiens) (UniProt P12931); experiment: Inhibition of human SRC (1 to 536 residues) assessed as residual activity at 500 nM in presence of 33P-ATP by filter binding assay relative to control
[10] = target: Serine/threonine-protein kinase SIK3 (Homo sapiens) (UniProt Q9Y2K2); experiment: Inhibition of human SIK3 (2 to 1369 residues) assessed as residual activity at 500 nM in presence of 33P-ATP by filter binding assay relative to control
[11] = target: Mitogen-activated protein kinase kinase kinase kinase 3 (Homo sapiens) (UniProt Q8IVH8); experiment: Inhibition of human MAP4K3 (1 to 873 residues) assessed as residual activity at 500 nM in presence of 33P-ATP by filter binding assay relative to control
[12] = target: Serine/threonine-protein kinase PAK 5 (Homo sapiens) (UniProt Q9P286); experiment: Inhibition of human PAK5 (2 to 719 residues) assessed as residual activity at 500 nM in presence of 33P-ATP by filter binding assay relative to control
[13] = target: Homeodomain-interacting protein kinase 2 (Homo sapiens) (UniProt Q9H2X6); experiment: Inhibition of human HIPK2 (165 to 564 residues) assessed as residual activity at 500 nM in presence of 33P-ATP by filter binding assay relative to control
[14] = Inhibition of recombinant Cryptosporidium parvum FIKK using RRRAPSFYRK peptide as substrate by NADH coupled LDH-PK ATPase assay
[15] = target: Serine/threonine-protein kinase MARK1 (Homo sapiens) (UniProt Q9P0L2); experiment: Inhibition of human MARK1 (2 to 795 residues) assessed as residual activity at 500 nM in presence of 33P-ATP by filter binding assay relative to control
[16] = tested on: Ribosomal protein S6 kinase beta-1 (Homo sapiens), P23443 [T412E]; experiment: Inhibition of human S6K1 T412E mutant (1 to 421 residues) assessed as residual activity at 500 nM in presence of 33P-ATP by filter binding assay relative to control
[17] = target: Tyrosine-protein kinase CSK (Homo sapiens) (UniProt P41240); experiment: Inhibition of human CSK (1 to 450 residues) assessed as residual activity at 500 nM in presence of 33P-ATP by filter binding assay relative to control
[18] = target: Serine/threonine-protein kinase MARK2 (Homo sapiens) (UniProt Q7KZI7); experiment: Inhibition of human MARK2 (2 to 691 residues) assessed as residual activity at 500 nM in presence of 33P-ATP by filter binding assay relative to control
[19] = target: Serine/threonine-protein kinase Sgk1 (Homo sapiens) (UniProt O00141); experiment: Inhibition of human SGK1 (60 to 431 residues) assessed as residual activity at 500 nM in presence of 33P-ATP by filter binding assay relative to control
Cryptosporidium parvum [20] = experiment: Selectivity ratio of IC50 for Cryptosporidium parvum CDPK1 to IC50 for recombinant Cryptosporidium parvum FIKK
[21] = target: Protein kinase C alpha type (Homo sapiens) (UniProt P17252); experiment: Inhibition of human PKCalpha (1 to 672 residues) assessed as residual activity at 500 nM in presence of 33P-ATP by filter binding assay relative to control
[22] = target: Ephrin type-B receptor 3 (Homo sapiens) (UniProt P54753); experiment: Inhibition of human EPHB3 (565 to 984 residues) assessed as residual activity at 500 nM in presence of 33P-ATP by filter binding assay relative to control
[23] = target: Serine/threonine-protein kinase ULK2 (Homo sapiens) (UniProt Q8IYT8); experiment: Inhibition of human ULK2 (1 to 1036 residues) assessed as residual activity at 500 nM in presence of 33P-ATP by filter binding assay relative to control
[24] = target: Protein-tyrosine kinase 6 (Homo sapiens) (UniProt Q13882); experiment: Inhibition of human BRK (1 to 451 residues) assessed as residual activity at 500 nM in presence of 33P-ATP by filter binding assay relative to control
[25] = target: Serine/threonine-protein kinase TBK1 (Homo sapiens) (UniProt Q9UHD2); experiment: Inhibition of human TBK1 (1 to 729 residues) assessed as residual activity at 500 nM in presence of 33P-ATP by filter binding assay relative to control

Ribosomal protein S6 kinase beta-1 (Homo sapiens), P23443 [T412E], sequence (P23443 whole entry T412E, looked up, the tested form may be a part): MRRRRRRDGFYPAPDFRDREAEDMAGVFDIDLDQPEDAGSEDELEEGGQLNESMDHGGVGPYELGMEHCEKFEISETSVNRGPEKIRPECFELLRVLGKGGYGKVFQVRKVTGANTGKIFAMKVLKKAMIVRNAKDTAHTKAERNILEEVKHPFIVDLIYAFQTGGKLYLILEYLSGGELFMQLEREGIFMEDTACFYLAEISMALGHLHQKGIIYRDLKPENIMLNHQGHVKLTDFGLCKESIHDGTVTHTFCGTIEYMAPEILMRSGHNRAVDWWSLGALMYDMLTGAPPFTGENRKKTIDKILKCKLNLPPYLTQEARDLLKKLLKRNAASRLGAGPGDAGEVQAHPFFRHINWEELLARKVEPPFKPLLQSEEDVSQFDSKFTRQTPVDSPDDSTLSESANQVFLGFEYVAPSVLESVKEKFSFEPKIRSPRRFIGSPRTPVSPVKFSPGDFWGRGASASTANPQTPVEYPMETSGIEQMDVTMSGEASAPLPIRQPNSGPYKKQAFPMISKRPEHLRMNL
Tyrosine-protein kinase CSK (Homo sapiens), sequence (P41240 2-450 limits assumed): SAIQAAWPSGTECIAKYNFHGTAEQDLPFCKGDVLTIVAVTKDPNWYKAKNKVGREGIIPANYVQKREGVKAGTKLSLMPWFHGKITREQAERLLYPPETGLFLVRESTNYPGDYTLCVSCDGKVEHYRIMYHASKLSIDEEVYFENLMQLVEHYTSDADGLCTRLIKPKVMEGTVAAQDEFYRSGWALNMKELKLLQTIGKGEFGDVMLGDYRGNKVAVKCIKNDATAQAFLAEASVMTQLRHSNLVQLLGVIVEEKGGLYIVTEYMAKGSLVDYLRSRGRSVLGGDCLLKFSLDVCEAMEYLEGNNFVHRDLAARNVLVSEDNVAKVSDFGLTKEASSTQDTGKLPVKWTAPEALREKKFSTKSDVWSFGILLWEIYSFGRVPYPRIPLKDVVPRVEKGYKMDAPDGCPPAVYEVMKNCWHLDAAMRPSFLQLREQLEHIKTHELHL
Serine/threonine-protein kinase Sgk1 (Homo sapiens), sequence (O00141 whole entry, the tested form may be a part): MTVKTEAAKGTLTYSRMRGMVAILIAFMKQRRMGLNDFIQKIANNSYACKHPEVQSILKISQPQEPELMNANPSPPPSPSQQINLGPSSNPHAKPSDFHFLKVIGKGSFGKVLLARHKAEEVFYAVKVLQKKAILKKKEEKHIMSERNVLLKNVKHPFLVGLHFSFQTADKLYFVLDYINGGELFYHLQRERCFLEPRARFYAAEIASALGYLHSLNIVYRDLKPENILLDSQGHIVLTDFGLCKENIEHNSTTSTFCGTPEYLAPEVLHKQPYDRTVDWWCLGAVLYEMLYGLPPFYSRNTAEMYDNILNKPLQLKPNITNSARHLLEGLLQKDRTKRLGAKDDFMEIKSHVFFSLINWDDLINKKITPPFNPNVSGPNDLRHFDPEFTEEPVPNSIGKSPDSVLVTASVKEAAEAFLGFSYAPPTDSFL
Rho-associated protein kinase 2 (Homo sapiens), sequence (O75116 whole entry, looked up, the tested form may be a part): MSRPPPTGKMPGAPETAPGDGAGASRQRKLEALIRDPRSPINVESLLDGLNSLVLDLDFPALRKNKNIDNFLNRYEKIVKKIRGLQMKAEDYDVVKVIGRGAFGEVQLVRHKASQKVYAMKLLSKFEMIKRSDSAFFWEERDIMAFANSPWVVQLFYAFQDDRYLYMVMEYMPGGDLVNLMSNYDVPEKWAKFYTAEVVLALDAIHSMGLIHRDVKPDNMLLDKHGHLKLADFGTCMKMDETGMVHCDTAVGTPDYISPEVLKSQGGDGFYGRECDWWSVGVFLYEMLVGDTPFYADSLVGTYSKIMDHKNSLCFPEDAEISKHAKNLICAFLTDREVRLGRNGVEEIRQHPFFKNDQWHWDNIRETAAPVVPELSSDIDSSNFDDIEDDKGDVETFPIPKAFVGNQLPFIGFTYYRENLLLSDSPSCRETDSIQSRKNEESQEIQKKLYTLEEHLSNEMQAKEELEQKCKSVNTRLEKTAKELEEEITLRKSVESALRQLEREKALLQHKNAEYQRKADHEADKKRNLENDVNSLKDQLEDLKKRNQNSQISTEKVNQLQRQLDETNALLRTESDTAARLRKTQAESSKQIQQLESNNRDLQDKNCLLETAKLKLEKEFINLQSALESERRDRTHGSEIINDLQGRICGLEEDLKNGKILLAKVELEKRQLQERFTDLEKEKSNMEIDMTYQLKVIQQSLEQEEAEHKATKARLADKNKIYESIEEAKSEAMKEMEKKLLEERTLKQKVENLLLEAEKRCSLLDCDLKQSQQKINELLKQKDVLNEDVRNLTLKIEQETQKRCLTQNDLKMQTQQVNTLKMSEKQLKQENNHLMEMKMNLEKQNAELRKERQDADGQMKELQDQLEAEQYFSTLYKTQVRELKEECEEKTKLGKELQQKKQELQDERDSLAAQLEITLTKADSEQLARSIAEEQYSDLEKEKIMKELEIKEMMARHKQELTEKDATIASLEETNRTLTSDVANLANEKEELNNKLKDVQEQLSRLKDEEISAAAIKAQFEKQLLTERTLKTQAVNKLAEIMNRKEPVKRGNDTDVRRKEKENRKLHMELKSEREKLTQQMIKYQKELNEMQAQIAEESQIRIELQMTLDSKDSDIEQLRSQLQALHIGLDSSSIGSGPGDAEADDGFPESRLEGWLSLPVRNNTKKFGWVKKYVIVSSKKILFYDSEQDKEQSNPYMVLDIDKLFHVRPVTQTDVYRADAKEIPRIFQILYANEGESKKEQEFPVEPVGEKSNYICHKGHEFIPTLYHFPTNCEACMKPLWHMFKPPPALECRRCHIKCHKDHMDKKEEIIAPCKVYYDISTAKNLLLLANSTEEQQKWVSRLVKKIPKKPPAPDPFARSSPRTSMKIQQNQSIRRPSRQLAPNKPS
Homeodomain-interacting protein kinase 2 (Homo sapiens), sequence (Q9H2X6 whole entry, looked up, the tested form may be a part): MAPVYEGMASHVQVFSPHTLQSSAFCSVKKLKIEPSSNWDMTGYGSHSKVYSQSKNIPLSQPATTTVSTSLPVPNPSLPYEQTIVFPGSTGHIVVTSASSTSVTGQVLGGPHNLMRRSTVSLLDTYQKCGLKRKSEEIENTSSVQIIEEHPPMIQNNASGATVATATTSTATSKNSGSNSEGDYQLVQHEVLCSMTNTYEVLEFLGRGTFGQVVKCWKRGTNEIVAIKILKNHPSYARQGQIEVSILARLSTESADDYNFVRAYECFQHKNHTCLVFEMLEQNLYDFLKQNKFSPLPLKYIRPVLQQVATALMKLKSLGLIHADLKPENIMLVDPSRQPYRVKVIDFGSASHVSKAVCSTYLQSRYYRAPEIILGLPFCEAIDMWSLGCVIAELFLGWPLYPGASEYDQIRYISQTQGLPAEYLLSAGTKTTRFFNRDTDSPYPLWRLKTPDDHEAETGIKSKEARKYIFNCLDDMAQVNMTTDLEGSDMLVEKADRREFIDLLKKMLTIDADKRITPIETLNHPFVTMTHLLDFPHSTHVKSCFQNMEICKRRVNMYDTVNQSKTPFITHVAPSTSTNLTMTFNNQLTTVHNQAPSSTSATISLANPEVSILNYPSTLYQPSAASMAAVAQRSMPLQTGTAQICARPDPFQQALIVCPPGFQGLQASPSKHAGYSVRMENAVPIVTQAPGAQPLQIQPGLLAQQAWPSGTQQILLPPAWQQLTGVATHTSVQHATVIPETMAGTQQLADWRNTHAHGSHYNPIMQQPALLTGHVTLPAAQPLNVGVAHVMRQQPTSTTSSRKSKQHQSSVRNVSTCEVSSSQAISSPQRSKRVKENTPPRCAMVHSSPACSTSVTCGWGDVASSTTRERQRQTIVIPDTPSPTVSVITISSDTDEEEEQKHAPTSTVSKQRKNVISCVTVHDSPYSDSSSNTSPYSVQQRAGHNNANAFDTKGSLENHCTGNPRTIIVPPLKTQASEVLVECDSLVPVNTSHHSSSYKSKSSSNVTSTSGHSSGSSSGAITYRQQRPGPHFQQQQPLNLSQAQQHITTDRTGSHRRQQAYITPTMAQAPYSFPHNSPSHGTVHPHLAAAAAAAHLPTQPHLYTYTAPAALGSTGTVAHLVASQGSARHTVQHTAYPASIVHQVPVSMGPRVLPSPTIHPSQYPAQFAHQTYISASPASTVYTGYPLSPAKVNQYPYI
Discoidin domain-containing receptor 2 (Homo sapiens), sequence (Q16832 whole entry, the tested form may be a part): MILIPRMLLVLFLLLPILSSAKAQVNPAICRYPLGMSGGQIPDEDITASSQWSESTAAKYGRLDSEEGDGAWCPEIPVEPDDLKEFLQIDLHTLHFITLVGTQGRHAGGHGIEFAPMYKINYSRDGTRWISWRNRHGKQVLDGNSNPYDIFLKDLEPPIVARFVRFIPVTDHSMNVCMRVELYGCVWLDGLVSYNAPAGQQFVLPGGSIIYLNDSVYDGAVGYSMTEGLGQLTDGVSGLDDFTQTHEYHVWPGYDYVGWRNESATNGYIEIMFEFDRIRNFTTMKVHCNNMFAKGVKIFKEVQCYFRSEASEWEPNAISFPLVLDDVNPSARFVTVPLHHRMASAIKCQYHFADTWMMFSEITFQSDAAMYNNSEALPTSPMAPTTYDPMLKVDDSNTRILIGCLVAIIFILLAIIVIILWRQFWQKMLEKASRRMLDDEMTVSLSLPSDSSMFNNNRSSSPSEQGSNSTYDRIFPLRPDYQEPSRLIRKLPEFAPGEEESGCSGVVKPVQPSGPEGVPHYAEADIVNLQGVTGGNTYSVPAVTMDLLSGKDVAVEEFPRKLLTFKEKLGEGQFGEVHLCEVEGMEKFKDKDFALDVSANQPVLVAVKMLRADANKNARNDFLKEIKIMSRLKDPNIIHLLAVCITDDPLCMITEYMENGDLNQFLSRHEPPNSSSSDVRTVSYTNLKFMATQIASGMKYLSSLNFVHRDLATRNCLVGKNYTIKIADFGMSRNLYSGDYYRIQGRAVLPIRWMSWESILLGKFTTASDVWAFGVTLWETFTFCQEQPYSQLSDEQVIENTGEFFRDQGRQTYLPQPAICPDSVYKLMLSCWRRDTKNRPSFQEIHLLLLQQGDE

Activity [1]: 101% | Activity [2]: 89% | Activity [3]: 91% | EC50 (Cryptosporidium parvum [4]): 2600 nM | Activity [5]: 113% | Activity [6]: 106% | Activity [7]: 112% | Activity [8]: 112% | Activity [9]: 105% | Activity [10]: 86% | Activity [11]: 118% | Activity [12]: 107% | Activity [13]: 131% | IC50 [14]: 0.2 nM | Activity [15]: 91% | Activity [16]: 136% | Activity [17]: 99% | Activity [18]: 134% | Activity [19]: 124% | Ratio IC50 (Cryptosporidium parvum [20]): 940 | Activity [21]: 112% | Activity [22]: 89% | Activity [23]: 118% | Activity [24]: 74% | Activity [25]: 77%
Structure (SMILES): Cc1cccc(-c2nc(N)sc2-c2ccc3ncccc3n2)c1
